Reference: ChEMBL document CHEMBL1130209, “A novel series of 2,5-substituted tryptamine derivatives as vascular 5HT1B/1D receptor antagonists” (J Med Chem, 1997)

Experiments:
Adrenergic receptor beta = Adrenergic receptor beta (Rattus norvegicus, UniProt P18090+P10608+P26255); assay: Affinity pKi for Beta adrenergic receptor was measured in rat cortex homogenates
Outline: (§1)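 Competition binding with rat cortex homogenate: radioligand near its KD plus a wide range of test drug concentrations in duplicate, 30 min at 27 °C. Buffer 50 mM TRIS-HCl, 5 mM CaCl₂, 0.1% (w/v) ascorbate, 10 mM pargyline. Nonspecific binding defined with excess cold 5HT. Rapid filtration with ice-cold buffer wash, liquid scintillation count. pKi is the mean of at least three estimates.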

[1] = molecular target: Histamine H1 receptor (Homo sapiens) (UniProt P35367); assay: The dissociation equilibrium constant (pKB=-log KB) of compound was determined against the Histamine H1 receptor in the rabbit thoracic aorta; format: tissue-based; details: Oryctolagus cuniculus, target entry is the homologue from another species
Chain of Histamine H1 receptor (Homo sapiens) (P35367 whole entry): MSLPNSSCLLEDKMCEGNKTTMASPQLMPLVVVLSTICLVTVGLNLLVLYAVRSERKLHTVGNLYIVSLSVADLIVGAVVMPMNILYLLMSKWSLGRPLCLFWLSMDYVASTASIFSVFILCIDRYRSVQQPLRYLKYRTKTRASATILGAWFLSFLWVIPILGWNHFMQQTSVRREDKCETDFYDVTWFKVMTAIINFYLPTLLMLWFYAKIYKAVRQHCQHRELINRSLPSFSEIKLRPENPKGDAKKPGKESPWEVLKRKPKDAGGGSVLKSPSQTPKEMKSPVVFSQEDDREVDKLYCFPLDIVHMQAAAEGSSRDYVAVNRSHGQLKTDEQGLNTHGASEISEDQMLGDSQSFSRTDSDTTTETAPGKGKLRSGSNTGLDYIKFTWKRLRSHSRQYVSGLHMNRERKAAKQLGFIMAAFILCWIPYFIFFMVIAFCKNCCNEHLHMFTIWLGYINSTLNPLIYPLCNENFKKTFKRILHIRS

[2] = The dissociation equilibrium constant (pKB=-log KB) of compound was determined against the Muscarinic acetylcholine receptor M3 in the guinea pig trachea.; details: Cavia porcellus
[3] = molecular target: 5-hydroxytryptamine receptor 2B (Homo sapiens) (UniProt P41595); assay: The dissociation equilibrium constant (pKB=-log KB) of compound was determined against the vascular 5-hydroxytryptamine 2B receptor in the endothelium intact rabbit jugular vein.; details: Oryctolagus cuniculus; target entry is the homologue from another species
Chain of 5-hydroxytryptamine receptor 2B (Homo sapiens) (P41595 whole entry): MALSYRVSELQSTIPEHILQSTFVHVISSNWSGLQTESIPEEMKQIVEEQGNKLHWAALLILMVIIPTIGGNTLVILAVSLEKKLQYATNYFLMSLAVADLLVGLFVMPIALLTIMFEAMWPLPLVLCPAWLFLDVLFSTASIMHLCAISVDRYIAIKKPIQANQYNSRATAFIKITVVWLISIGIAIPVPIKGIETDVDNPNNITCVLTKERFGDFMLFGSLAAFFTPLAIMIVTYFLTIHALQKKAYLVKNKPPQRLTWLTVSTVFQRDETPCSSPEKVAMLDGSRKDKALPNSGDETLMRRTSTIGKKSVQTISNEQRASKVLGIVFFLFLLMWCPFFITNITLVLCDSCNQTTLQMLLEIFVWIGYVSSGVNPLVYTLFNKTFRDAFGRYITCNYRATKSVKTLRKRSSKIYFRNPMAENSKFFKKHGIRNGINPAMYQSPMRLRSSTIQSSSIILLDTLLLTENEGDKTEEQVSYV

[4] = molecular target: 5-hydroxytryptamine receptor 2A (Rattus norvegicus, UniProt P14842); assay: Affinity pKi for 5-hydroxytryptamine 2A receptor was measured in rat cortex homogenates; format: tissue-based; outline: as §1
Chain of 5-hydroxytryptamine receptor 2A (P14842 whole entry): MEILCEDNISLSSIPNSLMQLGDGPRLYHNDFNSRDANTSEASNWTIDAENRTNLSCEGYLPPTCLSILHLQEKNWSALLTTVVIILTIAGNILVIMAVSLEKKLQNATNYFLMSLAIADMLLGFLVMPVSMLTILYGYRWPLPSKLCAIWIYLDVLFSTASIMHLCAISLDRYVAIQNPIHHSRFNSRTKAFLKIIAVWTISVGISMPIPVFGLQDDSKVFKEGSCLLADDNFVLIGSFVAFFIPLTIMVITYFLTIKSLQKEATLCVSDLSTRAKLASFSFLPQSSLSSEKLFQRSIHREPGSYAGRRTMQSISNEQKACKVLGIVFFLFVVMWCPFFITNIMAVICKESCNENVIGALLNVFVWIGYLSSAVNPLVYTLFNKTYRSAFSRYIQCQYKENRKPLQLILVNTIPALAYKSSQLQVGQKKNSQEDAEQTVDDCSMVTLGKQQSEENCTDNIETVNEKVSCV

[5] = molecular target: T1, 5-hydroxytryptamine receptor 1A (Rattus norvegicus, UniProt P19327); assay: Affinity pKi for 5-hydroxytryptamine 1A receptor was measured in rat cortex homogenates.; format: tissue-based; outline: as §1
T1 sequence (P19327 whole entry): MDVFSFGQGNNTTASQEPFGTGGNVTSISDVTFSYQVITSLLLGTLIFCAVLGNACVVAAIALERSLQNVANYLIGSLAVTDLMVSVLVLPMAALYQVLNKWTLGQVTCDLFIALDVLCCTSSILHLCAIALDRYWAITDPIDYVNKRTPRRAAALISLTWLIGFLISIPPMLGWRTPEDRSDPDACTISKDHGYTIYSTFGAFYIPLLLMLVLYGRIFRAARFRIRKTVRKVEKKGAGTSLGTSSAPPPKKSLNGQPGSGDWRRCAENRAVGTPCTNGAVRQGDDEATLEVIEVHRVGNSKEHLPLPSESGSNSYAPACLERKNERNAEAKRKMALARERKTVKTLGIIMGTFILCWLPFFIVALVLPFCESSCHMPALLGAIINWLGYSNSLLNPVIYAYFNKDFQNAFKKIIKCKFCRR

[6] = molecular target: T2, Adrenergic receptor alpha-2 (Rattus norvegicus, UniProt P22086+P19328+P22909); assay: Affinity pKi for Alpha-2 adrenergic receptor was measured in rat cortex homogenates.; format: tissue-based; outline: as §1
T2 sequence (P22086 whole entry): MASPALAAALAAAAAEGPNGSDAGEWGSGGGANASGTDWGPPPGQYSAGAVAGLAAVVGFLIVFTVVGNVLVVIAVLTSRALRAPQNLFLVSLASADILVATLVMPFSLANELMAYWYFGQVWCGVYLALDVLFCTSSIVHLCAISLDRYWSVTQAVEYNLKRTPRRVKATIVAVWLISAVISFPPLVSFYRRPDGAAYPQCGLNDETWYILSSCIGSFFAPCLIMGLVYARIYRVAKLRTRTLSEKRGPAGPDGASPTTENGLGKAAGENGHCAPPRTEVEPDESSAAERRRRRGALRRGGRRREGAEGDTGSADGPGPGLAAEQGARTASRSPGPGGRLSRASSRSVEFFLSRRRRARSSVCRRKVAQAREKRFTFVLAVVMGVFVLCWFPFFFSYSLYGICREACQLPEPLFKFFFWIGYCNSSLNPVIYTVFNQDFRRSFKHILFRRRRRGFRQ
T2 sequence (P19328 whole entry): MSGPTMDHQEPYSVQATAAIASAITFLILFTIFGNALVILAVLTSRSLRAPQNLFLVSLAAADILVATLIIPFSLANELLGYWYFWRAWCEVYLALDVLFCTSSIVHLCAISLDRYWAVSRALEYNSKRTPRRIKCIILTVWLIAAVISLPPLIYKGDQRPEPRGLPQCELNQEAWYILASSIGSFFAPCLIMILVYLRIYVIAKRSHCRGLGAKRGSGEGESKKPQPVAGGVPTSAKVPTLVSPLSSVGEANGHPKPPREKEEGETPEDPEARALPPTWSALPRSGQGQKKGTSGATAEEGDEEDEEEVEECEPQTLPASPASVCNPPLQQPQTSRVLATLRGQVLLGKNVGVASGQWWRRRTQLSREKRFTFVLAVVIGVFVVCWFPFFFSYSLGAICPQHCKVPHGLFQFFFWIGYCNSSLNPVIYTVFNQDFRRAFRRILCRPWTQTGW
T2 sequence (P22909 whole entry): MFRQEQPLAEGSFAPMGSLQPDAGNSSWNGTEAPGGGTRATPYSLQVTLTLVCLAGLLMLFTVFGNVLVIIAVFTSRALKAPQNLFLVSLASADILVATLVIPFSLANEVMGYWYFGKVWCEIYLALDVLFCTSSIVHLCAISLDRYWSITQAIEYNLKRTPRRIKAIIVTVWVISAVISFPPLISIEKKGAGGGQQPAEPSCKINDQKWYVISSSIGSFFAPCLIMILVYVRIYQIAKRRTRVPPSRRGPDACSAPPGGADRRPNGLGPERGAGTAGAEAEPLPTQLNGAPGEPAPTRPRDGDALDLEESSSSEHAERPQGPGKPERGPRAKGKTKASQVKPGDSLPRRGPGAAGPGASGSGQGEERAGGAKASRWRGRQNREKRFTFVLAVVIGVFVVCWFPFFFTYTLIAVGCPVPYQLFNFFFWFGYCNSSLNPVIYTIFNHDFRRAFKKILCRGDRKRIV

[7] = molecular target: 5-hydroxytryptamine receptor 2A (Homo sapiens) (UniProt P28223); assay: Dissociation equilibrium constant against the vascular 5-hydroxytryptamine 2A receptor in the rabbit […] aorta; format: tissue-based; details: Oryctolagus cuniculus, target entry is the homologue from another species
Chain of 5-hydroxytryptamine receptor 2A (Homo sapiens) (P28223 whole entry): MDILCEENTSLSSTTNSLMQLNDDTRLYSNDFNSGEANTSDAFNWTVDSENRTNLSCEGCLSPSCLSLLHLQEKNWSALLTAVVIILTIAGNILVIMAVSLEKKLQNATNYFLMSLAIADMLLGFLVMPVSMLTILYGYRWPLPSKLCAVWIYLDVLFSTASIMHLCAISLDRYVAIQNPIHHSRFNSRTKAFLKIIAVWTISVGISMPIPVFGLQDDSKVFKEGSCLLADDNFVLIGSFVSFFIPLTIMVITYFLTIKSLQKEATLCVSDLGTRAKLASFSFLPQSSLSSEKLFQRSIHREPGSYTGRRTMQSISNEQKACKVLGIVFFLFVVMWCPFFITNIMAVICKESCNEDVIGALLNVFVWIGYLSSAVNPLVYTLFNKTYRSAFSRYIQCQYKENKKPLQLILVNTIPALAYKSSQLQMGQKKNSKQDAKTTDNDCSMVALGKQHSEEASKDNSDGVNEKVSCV

[8] = molecular target: T3, 5-hydroxytryptamine receptor 2C (Rattus norvegicus, UniProt P08909); assay: Affinity pKi for 5-hydroxytryptamine 2C receptor was measured in rat cortex homogenates.; format: tissue-based; outline: as §1
T3 sequence (P08909 whole entry): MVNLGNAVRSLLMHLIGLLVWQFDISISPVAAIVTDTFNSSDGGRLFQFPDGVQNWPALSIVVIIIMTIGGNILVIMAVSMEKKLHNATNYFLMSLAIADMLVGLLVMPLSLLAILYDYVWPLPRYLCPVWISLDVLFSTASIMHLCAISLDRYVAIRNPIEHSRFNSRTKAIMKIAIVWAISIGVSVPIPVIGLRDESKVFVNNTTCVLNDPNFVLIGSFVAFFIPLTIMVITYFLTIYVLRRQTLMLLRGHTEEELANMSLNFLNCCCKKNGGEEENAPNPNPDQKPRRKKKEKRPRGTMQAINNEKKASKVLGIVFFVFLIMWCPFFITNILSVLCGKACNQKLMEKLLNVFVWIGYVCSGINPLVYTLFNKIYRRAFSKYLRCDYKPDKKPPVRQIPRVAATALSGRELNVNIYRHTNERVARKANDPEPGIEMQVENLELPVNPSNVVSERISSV

D(2) dopamine receptor = D(2) dopamine receptor (Rattus norvegicus, UniProt P61169); assay: Affinity pKi for Dopamine receptor D2 was measured in rat cortex homogenates; format: tissue-based; outline: as §1
Chain of D(2) dopamine receptor (P61169 whole entry): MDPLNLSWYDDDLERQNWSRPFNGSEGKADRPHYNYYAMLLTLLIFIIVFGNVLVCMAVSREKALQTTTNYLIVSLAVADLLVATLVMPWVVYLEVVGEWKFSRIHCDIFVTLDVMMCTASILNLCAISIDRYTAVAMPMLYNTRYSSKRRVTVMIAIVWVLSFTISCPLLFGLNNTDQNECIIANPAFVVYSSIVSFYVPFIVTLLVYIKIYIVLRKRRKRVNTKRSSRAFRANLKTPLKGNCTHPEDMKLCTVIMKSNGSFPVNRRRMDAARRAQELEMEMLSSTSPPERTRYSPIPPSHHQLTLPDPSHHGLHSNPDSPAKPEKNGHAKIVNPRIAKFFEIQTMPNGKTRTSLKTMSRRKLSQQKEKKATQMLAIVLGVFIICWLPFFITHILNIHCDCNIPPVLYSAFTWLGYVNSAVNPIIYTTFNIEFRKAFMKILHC

CCOC(=O)c1[nH]c2ccc(CCN3C(=O)CNC3=O)cc2c1CCN(C)C
Log Ki (Adrenergic receptor beta): -4.34 | pKB [1]: < 5 | pKB [2]: < 5 | pKB [3]: < 5 | Ki [4]: 7.94 µM | Ki [5]: 9.33 µM | Log Ki [6]: -5.25 | pKB [7]: 5.8 | Ki [8]: 5.5 µM | Ki (D(2) dopamine receptor): 10.7 µM
